Experimental data from ChEMBL document CHEMBL1140702, “New celecoxib derivatives as anti-inflammatory agents” (J Med Chem, 2008).

How the values were obtained:
[1] = system: Rattus norvegicus; assay: Antiinflammatory activity in Wistar rat assessed as inhibition of carrageenan-induced paw edema at 10 mg/kg, po after 4 hrs relative to celecoxib; assay type: functional; conditions: for inhibition in vivo at 10 mg/kg: Rattus norvegicus, Wistar, po, 4 h
Outline: (§1)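 Male Wistar rats (140–150 g; n = 6–12/group) given 50 µL of 1% carrageenan subcutaneously into the right hind paw subplantar region. Oral test doses. Edema is the pre- versus post-treatment volume difference (mL), read by water-displacement plethysmometer.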

[2] = system: Rattus norvegicus; assay: Antiinflammatory activity in Wistar rat assessed as inhibition of carrageenan-induced paw edema at 10 mg/kg, po after 6 hrs relative to celecoxib; assay type: functional; conditions: for inhibition in vivo at 10 mg/kg: Rattus norvegicus, Wistar, po, 6 h; outline: as §1
[3] = system: Rattus norvegicus; assay: Antiinflammatory activity in Wistar rat assessed as inhibition of carrageenan-induced paw edema at 10 mg/kg, po after 7 hrs relative to celecoxib; assay type: functional; conditions: for inhibition in vivo at 10 mg/kg: Rattus norvegicus, Wistar, po, 7 h; outline: as §1
[4] = system: Rattus norvegicus; assay: Antiinflammatory activity in Wistar rat assessed as inhibition of carrageenan-induced paw edema after 4 hrs; assay type: functional
[5] = system: Rattus norvegicus; assay: Analgesic activity in acute model Wistar rat assessed as reversal of carrageenan-induced hind paw edema at 10 mg/kg, po after 60 mins by mechanical hyperalgesia test relative to celecoxib; assay type: functional
Outline: (§2)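 Randall-Selitto test: male Wistar rats (140–190 g; n = 8–12/group), carrageenan injected subcutaneously in the subplantar right hind paw. Basal paw-withdrawal pressure threshold (g) measured before carrageenan, then after oral dosing at 30, 60, 120 and 180 min. Maximal threshold reduction develops 2–3 h post-injection. Analgesia expressed as % reversal of hyperalgesia.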

[6] = system: Rattus norvegicus; assay: Analgesic activity in acute model Wistar rat assessed as reversal of carrageenan-induced hind paw edema at 10 mg/kg, po after 120 mins by mechanical hyperalgesia test relative to celecoxib; assay type: functional; outline: as §2
[7] = system: Rattus norvegicus; assay: Analgesic activity in acute model Wistar rat assessed as reversal of carrageenan-induced hind paw edema at 10 mg/kg, po after 180 mins by mechanical hyperalgesia test relative to celecoxib; assay type: functional; outline: as §2
[8] = system: Rattus norvegicus; assay: Analgesic activity in acute model Wistar rat assessed as reversal of carrageenan-induced hind paw edema at 30 mg/kg, po after 60 mins by mechanical hyperalgesia test relative to celecoxib; assay type: functional; outline: as §2
[9] = system: Rattus norvegicus; assay: Effect on acetic acid-induced chronic gastric ulcer Wistar rat assessed as area of ulcer at 30 mg/kg, po; assay type: functional, Stomach
Outline: (§3)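 Chronic ulcer (Okabe method): under ether anesthesia, male Wistar rats (150–170 g) had 0.05 mL 20% acetic acid injected into the submucosa of the anterior glandular stomach wall via laparotomy. Oral dosing with methylcellulose vehicle control. Killed after 12 days. Ulcer area taken as length × width (mm²); body-weight change recorded.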

[10] = system: Rattus norvegicus; assay: Inhibition of ethanol-induced gastric mucosal damage in Wistar rat assessed as ulcer index at 30 mg/kg, po; assay type: functional, Gastric mucosa
Outline: (§4)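 After 24 h fasting, male Wistar rats (140–160 g; n = 10) received oral 0.5 mL acidified ethanol (98% ethanol in 200 mmol/l HCl), with oral test doses and methylcellulose vehicle. Stomachs removed 1 h later and scored blind on a 0–4 scale. Lesion index = lesion number × severity. % inhibition calculated against control lesion index.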

[11] = system: Rattus norvegicus; assay: Inhibition of ethanol-induced gastric mucosal damage in Wistar rat assessed as ulcer index at 15 mg/kg, po; assay type: functional, Gastric mucosa; outline: as §4
[12] = system: Rattus norvegicus; assay: Inhibition of ethanol-induced gastric mucosal damage in Wistar rat assessed as ulcer index at 60 mg/kg, po; assay type: functional, Gastric mucosa; outline: as §4
[13] = system: Rattus norvegicus; assay: Analgesic activity in acute model Wistar rat assessed as reversal of carrageenan-induced hind paw edema at 30 mg/kg, po after 120 mins by mechanical hyperalgesia test relative to celecoxib; assay type: functional; outline: as §2
[14] = system: Rattus norvegicus; assay: Analgesic activity in acute model Wistar rat assessed as reversal of carrageenan-induced hind paw edema at 30 mg/kg, po after 180 mins by mechanical hyperalgesia test relative to celecoxib; assay type: functional; outline: as §2
[15] = system: Rattus norvegicus; assay: Analgesic activity in chronic model Wistar rat assessed as reversal of carrageenan-induced hind paw edema at 10 mg/kg, po after 60 mins by mechanical hyperalgesia test relative to celecoxib; assay type: functional; outline: as §2
[16] = system: Rattus norvegicus; assay: Analgesic activity in chronic model Wistar rat assessed as reversal of carrageenan-induced hind paw edema at 10 mg/kg, po after 30 mins by mechanical hyperalgesia test relative to celecoxib; assay type: functional; outline: as §2
[17] = system: Rattus norvegicus; assay: Analgesic activity in chronic model Wistar rat assessed as reversal of carrageenan-induced hind paw edema at 10 mg/kg, po after 120 mins by mechanical hyperalgesia test relative to celecoxib; assay type: functional; outline: as §2
[18] = system: Rattus norvegicus; assay: Analgesic activity in chronic model Wistar rat assessed as reversal of carrageenan-induced hind paw edema at 10 mg/kg, po after 180 mins by mechanical hyperalgesia test relative to celecoxib; assay type: functional; outline: as §2
[19] = system: Rattus norvegicus; assay: Analgesic activity in chronic model Wistar rat assessed as reversal of carrageenan-induced hind paw edema at 30 mg/kg, po after 30 mins by mechanical hyperalgesia test relative to celecoxib; assay type: functional; outline: as §2
[20] = system: Rattus norvegicus; assay: Analgesic activity in chronic model Wistar rat assessed as reversal of carrageenan-induced hind paw edema at 30 mg/kg, po after 60 mins by mechanical hyperalgesia test relative to celecoxib; assay type: functional; outline: as §2
[21] = system: Rattus norvegicus; assay: Analgesic activity in chronic model Wistar rat assessed as reversal of carrageenan-induced hind paw edema at 30 mg/kg, po after 120 mins by mechanical hyperalgesia test relative to celecoxib; assay type: functional; outline: as §2
[22] = system: Rattus norvegicus; assay: Analgesic activity in chronic model Wistar rat assessed as reversal of carrageenan-induced hind paw edema at 30 mg/kg, po after 180 mins by mechanical hyperalgesia test relative to celecoxib; assay type: functional; outline: as §2
[23] = system: Rattus norvegicus; assay: Inhibition of ethanol-induced gastric mucosal damage in Wistar rat at 30 mg/kg, po; assay type: functional; conditions: Gastric mucosa; outline: as §4
[24] = system: Rattus norvegicus; assay: Inhibition of ethanol-induced gastric mucosal damage in Wistar rat at 15 mg/kg, po; assay type: functional; conditions: Gastric mucosa; outline: as §4
[25] = system: Rattus norvegicus; assay: Inhibition of ethanol-induced gastric mucosal damage in Wistar rat at 60 mg/kg, po; assay type: functional; conditions: Gastric mucosa; outline: as §4
[26] = system: Rattus norvegicus; assay: Increase in body weight in acetic acid-induced chronic gastric ulcer Wistar rat at 30 mg/kg, po; assay type: functional, Stomach; outline: as §3
[27] = system: Rattus norvegicus; assay: Antiinflammatory activity in Wistar rat assessed as inhibition of carrageenan-induced paw edema
[28] = system: Rattus norvegicus; assay: Effect on acetic acid-induced chronic gastric ulcer Wistar rat assessed as area of ulcer at 2.0 mg/kg, po; assay type: functional, Stomach; outline: as §3
[29] = system: Rattus norvegicus; assay: Increase in body weight in acetic acid-induced chronic gastric ulcer Wistar rat at 2.0 mg/kg, po; assay type: functional, Stomach; outline: as §3

## Cc1ccc(-c2cc(C(F)(F)F)nn2-c2ccc(S(=O)(=O)NOCCC(=O)O)cc2)cc1
[1]
  Inhibition: 23.6%
[2]
  Inhibition: 12.8%
[3]
  Inhibition: 11.9%

## CCOC(=O)CONS(=O)(=O)c1ccc(-n2nc(C(F)(F)F)cc2-c2ccc(C)cc2)cc1
[1]
  inhibition in vivo at 10 mg/kg: 13.3%
[2]
  inhibition in vivo at 10 mg/kg: 23.1%
[3]
  inhibition in vivo at 10 mg/kg: 20.6%

## Cc1ccc(-c2cc(C(F)(F)F)nn2-c2ccc(S(N)(=O)=O)cc2)cc1 [CELECOXIB]
[1]
  inhibition in vivo at 10 mg/kg: 24.2%
[2]
  inhibition in vivo at 10 mg/kg: 18.6%
[3]
  inhibition in vivo at 10 mg/kg: 12.3%
[4]
  ED30: 23 mg/kg
[5]
  Activity: 0%
[6]
  Activity: 0%
[7]
  Activity: 0%
[8]
  Activity: 24%
[9]
  Activity: 8.2 mm2
[10]
  UI: 49.4
[11]
  UI: 80.6
[12]
  UI: 44.4
[13]
  Activity: 3%
[14]
  Activity: 0%
[15]
  Activity: 17%
[16]
  Activity: 24%
[17]
  Activity: 0%
[18]
  Activity: 0%
[19]
  Activity: 54%
[20]
  Activity: 34%
[21]
  Activity: 34%
[22]
  Activity: 26%
[23]
  inhibition in vivo at 30 mg/kg: 19%
[24]
  inhibition in vivo at 15 mg/kg: 18%
[25]
  inhibition in vivo at 60 mg/kg: 55%
[26]
  Activity: 32 g
[27]
  ED30: > 30 mg/kg

## Cc1ccc(-c2cc(C(F)(F)F)nn2-c2ccc(S(=O)(=O)NOC(C)C(=O)O)cc2)cc1 (racemic; 16)
[1]
  Inhibition: 41%
[2]
  Inhibition: 31.1%
[3]
  Inhibition: 17.9%
[4]
  ED30: 5.7 mg/kg
[5]
  Activity: 24%
[6]
  Activity: 30%
[7]
  Activity: 15%
[8]
  Activity: 89%
[9]
  Activity: 2.4 mm2
[10]
  UI: 35
[11]
  UI: 43
[12]
  UI: 15.8
[13]
  Activity: 59%
[14]
  Activity: 35%
[15]
  Activity: 22%
[16]
  Activity: 23%
[17]
  Activity: 28%
[18]
  Activity: 20%
[19]
  Activity: 42%
[20]
  Activity: 54%
[21]
  Activity: 34%
[22]
  Activity: 19%
[23]
  inhibition in vivo at 30 mg/kg: 43%
[24]
  inhibition in vivo at 15 mg/kg: 35%
[25]
  inhibition in vivo at 60 mg/kg: 76%
[26]
  Activity: 43 g
[27]
  ED30: 8.4 mg/kg

## Cc1ccc(-c2cc(C(F)(F)F)nn2-c2ccc(S(=O)(=O)NO[C@H](C)C(=O)O)cc2)cc1
[1]
  inhibition in vivo at 10 mg/kg: 18.4%
[2]
  inhibition in vivo at 10 mg/kg: 15.3%
[3]
  inhibition in vivo at 10 mg/kg: 6.7%

## Cc1ccc(-c2cc(C(F)(F)F)nn2-c2ccc(S(=O)(=O)NOCC(=O)O)cc2)cc1 [listing 1 of 2 here]
[1]
  Inhibition: 13.1%
[2]
  Inhibition: 21.3%
[3]
  Inhibition: 17.1%

## Cc1ccc(-c2cc(C(F)(F)F)nn2-c2ccc(S(=O)(=O)NOCC(=O)O)cc2)cc1 [listing 2 of 2 here]
[1]
  inhibition in vivo at 10 mg/kg: 26%
[2]
  inhibition in vivo at 10 mg/kg: 33.2%
[3]
  inhibition in vivo at 10 mg/kg: 24.7%

## Cc1ccc(-c2cc(C(F)(F)F)nn2-c2ccc(S(=O)(=O)NO[C@@H](C)C(=O)O)cc2)cc1
[1]
  inhibition in vivo at 10 mg/kg: 0.9%
[2]
  inhibition in vivo at 10 mg/kg: -9.3%
[3]
  inhibition in vivo at 10 mg/kg: -6.3%

## Cc1ccc(-c2cc(C(F)(F)F)nn2-c2ccc(S(=O)(=O)NOCCC(=O)[O-])cc2)cc1.[Na+]
[1]
  inhibition in vivo at 10 mg/kg: 32%
[2]
  Inhibition: 33.9%
[3]
  Inhibition: 24.9%

## COc1ccc2c(c1)c(CC(=O)O)c(C)n2C(=O)c1ccc(Cl)cc1 [INDOMETHACIN]
[28]
  Activity: 39 mm2
[29]
  Activity: 2 g

## Cc1ccc(-c2cc(C(F)(F)F)nn2-c2ccc(S(=O)(=O)NOC(C)C(=O)O)cc2)cc1 (racemic; 21)
[1]
  inhibition in vivo at 10 mg/kg: 38.4%
[2]
  inhibition in vivo at 10 mg/kg: 21.8%
[3]
  inhibition in vivo at 10 mg/kg: 16.2%

## CCOC(=O)C(C)ONS(=O)(=O)c1ccc(-n2nc(C(F)(F)F)cc2-c2ccc(C)cc2)cc1 (racemic)
[1]
  inhibition in vivo at 10 mg/kg: 23.5%
[2]
  inhibition in vivo at 10 mg/kg: 15.7%
[3]
  inhibition in vivo at 10 mg/kg: 7.3%
